Data reported in PubChem BioAssay.
Calls of active or inactive are those of the source.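 The calls were made as follows, unless noted: active = mean duplicate activation above the buffer control mean plus 5 SD of those controls; inactive = the rest.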

Columns and labels:
[1] = thallium flux activation in parental CHO cells, counter-screen for KCNQ1 potentiator project (AID 493006;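 active = duplicate-averaged activation above buffer control mean plus 5 SD of those controls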); conditions: parental CHO-K1 cells, FluxOR thallium flux, at 10 µM; active compounds read high
How it was run: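 Test system: parental CHO-K1 cells, FluxOR dye-loaded / Probe or stimulus: potassium plus thallium depolarizing stimulus, 5x stock 12.5 mM K2SO4, Tl2SO4 / Timing: overnight 37 °C plating, 90 min dye, 20 min dark compound / Measured by: kinetic thallium-flux fluorescence / Read-out: max-minus-min fluorescence over baseline, percent of buffer-to-R-L3 span / Benchmarks: buffer and R-L3 controls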

[2] = molecular target: Potassium voltage-gated channel subfamily KQT member 1 (Homo sapiens) (UniProt P51787); assay: KCNQ1 potassium channel potentiators, confirmation, FluxOR thallium flux, CHO cells, duplicates (AID 493007;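 active = potentiation averaged over duplicate wells exceeding buffer-only control mean by more than 3 SD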;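 as to outcome: cells depolarized by a potassium plus thallium sulfate stimulus after compound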;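 as to potentiation: 0% = buffer-only wells and 100% = R-L3 activator control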); conditions: KCNQ1 cell line, FluxOR thallium flux fluorescence, at 10 µM; active compounds read high, % of reference activator effect, buffer zero
Sequence of Potassium voltage-gated channel subfamily KQT member 1 (Homo sapiens) (P51787 whole entry, looked up): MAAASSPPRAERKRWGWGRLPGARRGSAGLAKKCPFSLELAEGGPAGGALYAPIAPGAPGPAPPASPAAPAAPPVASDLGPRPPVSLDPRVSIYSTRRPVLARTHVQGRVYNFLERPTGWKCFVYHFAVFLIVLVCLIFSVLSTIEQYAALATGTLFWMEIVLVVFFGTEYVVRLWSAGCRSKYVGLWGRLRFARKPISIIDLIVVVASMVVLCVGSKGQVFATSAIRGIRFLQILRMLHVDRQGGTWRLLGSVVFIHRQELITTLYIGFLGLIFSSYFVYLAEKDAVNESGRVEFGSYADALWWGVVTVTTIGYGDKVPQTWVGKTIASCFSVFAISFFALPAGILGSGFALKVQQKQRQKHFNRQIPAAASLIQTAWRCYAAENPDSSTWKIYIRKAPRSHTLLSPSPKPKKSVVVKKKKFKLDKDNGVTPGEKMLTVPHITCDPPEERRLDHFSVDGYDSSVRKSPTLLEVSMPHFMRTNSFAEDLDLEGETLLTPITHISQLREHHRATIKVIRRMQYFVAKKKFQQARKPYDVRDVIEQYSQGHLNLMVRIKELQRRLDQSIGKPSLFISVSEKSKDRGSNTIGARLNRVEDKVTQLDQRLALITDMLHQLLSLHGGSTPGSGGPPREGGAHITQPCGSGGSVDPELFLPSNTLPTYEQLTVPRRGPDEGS
How it was run: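 Assay system: CHO cells carrying KCNQ1 | Controls: Buffer and R-L3 controls | Schedule: FluxOR dye loading 90 min, compound exposure 20 min, room temperature | Read-out: Baseline-normalized fluorescence change, percent of buffer-to-R-L3 range | Replicates: Each compound tested in duplicate | Technique: Kinetic thallium influx fluorescence with FluxOR dye, 10 s baseline, 110 s post-stimulus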

[3] = molecular target: Potassium voltage-gated channel subfamily KQT member 2 (Rattus norvegicus) (UniProt O88943); assay: rat KCNQ2 channel potentiation, selectivity assay for KCNQ1 potentiator project, KCNQ2-CHO-K1 cells (AID 493009;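 active = mean duplicate potentiation above the buffer control mean plus 5 SD of buffer wells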;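 also: assay conditions were tuned for KCNQ1 rather than KCNQ2 modulators; signal is max minus min fluorescence divided by baseline after thallium stimulus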); conditions: FluxOR thallium flux fluorescence, at 10 µM; active compounds read high, scaled: buffer 0, activator control 100
Sequence of Potassium voltage-gated channel subfamily KQT member 2 (Rattus norvegicus) (O88943 whole entry, looked up): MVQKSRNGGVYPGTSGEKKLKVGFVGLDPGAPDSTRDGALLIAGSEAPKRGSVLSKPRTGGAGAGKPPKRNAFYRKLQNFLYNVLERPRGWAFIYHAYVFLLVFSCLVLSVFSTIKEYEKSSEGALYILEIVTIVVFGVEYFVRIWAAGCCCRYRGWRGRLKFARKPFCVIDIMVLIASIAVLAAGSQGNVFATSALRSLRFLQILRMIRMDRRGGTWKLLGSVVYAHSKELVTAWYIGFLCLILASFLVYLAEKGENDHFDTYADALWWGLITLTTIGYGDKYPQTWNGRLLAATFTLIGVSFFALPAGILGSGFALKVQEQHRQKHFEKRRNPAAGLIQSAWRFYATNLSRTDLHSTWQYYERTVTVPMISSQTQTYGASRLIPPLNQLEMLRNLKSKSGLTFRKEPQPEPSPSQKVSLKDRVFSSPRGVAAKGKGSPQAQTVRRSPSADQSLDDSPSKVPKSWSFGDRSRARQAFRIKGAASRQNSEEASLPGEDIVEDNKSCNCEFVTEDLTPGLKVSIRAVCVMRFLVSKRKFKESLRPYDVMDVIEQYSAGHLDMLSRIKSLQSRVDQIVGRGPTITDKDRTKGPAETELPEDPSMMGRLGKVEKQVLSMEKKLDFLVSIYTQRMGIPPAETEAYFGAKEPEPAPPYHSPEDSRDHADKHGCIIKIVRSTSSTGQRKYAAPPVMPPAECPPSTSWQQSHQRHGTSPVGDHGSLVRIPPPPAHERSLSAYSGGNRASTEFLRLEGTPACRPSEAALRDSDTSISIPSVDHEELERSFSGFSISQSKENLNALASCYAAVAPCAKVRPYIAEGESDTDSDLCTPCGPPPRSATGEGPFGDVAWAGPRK

[4] = molecular target: Potassium voltage-gated channel subfamily KQT member 1 (Homo sapiens) (UniProt P51787); assay: KCNQ1 channel current potentiators, confirmation, orthogonal assay for KCNQ1 potentiator project, IonWorks patch clamp, KCNQ1-CHO cells (AID 493184;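 active = current rise at least 3 SD above the untreated control mean in each of two repeat wells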); conditions: automated patch clamp current, at 10 µM; active compounds read high
How it was run: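 Material: KCNQ1-expressing CHO cells; doses: 10 µM final, single point; probe or stimulus: voltage step from -90 mV holding to +40 mV, 2,000 ms; signal: automated voltage clamp, amphotericin B perforated patch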

[5] = molecular target: Potassium voltage-gated channel subfamily E member 1 (Homo sapiens) + Potassium voltage-gated channel subfamily KQT member 1 (Homo sapiens) (UniProt P15382+P51787); assay: KCNQ1/KCNE1 complex potentiators, confirmation, selectivity assay for KCNQ1 potentiator project, thallium flux, CHO-K1 KCNQ1/E1 cells (AID 493186); conditions: FluxOR thallium flux, at 10 µM; active compounds read high;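 as to activation: 0% = assay buffer control and 100% = R-L3 activator control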
Sequence of Potassium voltage-gated channel subfamily E member 1 (Homo sapiens) + Potassium voltage-gated channel subfamily KQT member 1 (Homo sapiens) (P51787 whole entry, looked up): as the sequence (P51787 whole entry, looked up) above
How it was run: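 Test system: CHO-K1 cells with KCNQ1/E1. Times: 90-min dye loading then 20-min compound exposure, both at room temperature. Measured by: kinetic FluxOR thallium-flux fluorescence, 10 s baseline plus 110 s after stimulus. Repeats: duplicate wells per compound.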

Cc1ccc2[nH]c(=O)c(CN(CCCN(C)C)C(=S)NCCc3ccccc3)cc2c1
inactive: outcome [1] | outcome [2] | outcome [3] | outcome [4] | outcome [5]

O=C(NC(=S)Nc1nc(-c2ccccc2)cs1)c1cccs1
active: potentiation [2] 38%
inactive: outcome [1] | outcome [3] | outcome [4] | outcome [5]

CCOC(=O)c1c(N)sc(N)c1C(=O)OCC
active: potentiation [3] 170%
inactive: outcome [1] | outcome [2] | outcome [4] | outcome [5]

Cc1cc(C)c2c(n1)nn1c(NCCCN(C)C)cc(C)nc21
inactive: outcome [1] | outcome [2] | outcome [3] | outcome [4] | outcome [5]

O=C(CC(c1ccccc1)c1ccccc1)Nc1ncn[nH]1
inactive: outcome [1] | outcome [2] | outcome [3] | outcome [4] | outcome [5]

Cc1ccc(O)c(NC(=S)NC(=O)Cc2ccc(Cl)cc2)c1
active: potentiation [2] 38% | potentiation [3] 154%
inactive: outcome [1] | outcome [4] | outcome [5]

Cc1c(-c2nc(-c3ccncc3)no2)cccc1[N+](=O)[O-]
active: potentiation [2] 20%
inactive: outcome [1] | outcome [3] | outcome [4] | outcome [5]

O=C(Nc1ccccc1Br)c1ccccc1-c1ccccc1
inactive: outcome [1] | outcome [3] | outcome [4] | outcome [5]
active: potentiation [2] 29.5%

CCCCS(=O)(=O)/C=C\C=C/S(=O)(=O)CCCC
inactive: outcome [1] | outcome [2] | outcome [3] | outcome [4] | outcome [5]

Cc1cccc(N2CCN(C(=O)Cn3sc4nc(C)cc(C)c4c3=O)CC2C)c1 (stereo not given)
inactive: outcome [1] | outcome [2] | outcome [3] | outcome [4] | outcome [5]

Nc1nc(CCl)nc(Nc2ccc3ccccc3c2)n1
inactive: outcome [1] | outcome [2] | outcome [3] | outcome [4] | outcome [5]

Clc1ccc(Nc2ccc(Cl)nn2)cc1
inactive: outcome [1] | outcome [2] | outcome [4] | outcome [5]
active: potentiation [3] 147%

CC12CCC(C/C1=N\N=C1\NC(=O)/C(=C\c3cccc(Br)c3)S1)C2(C)C (stereo not given)
active: potentiation [2] 51% | potentiation [3] 154%
inactive: outcome [1] | outcome [4] | outcome [5]

COc1cc(OC)cc(-c2nnc(Nc3nc4c(F)cccc4s3)o2)c1
inactive: outcome [1] | outcome [2] | outcome [3] | outcome [4] | outcome [5]

O=C(NCc1ccccc1)c1ccc2c(c1)C(=O)N(Cc1cccnc1)C2=O
active: potentiation [2] 17.5%
inactive: outcome [1] | outcome [3] | outcome [4] | outcome [5]

Cc1nc(-c2ccc(NC(=O)Cc3ccccc3)cc2)cs1
inactive: outcome [1] | outcome [2] | outcome [3] | outcome [4] | outcome [5]

Clc1ccc(C2=Nn3c(nnc3-c3n[nH]c4c3CCC4)SC2)cc1Cl
inactive: outcome [1] | outcome [2] | outcome [3] | outcome [4] | outcome [5]

CC(=O)Nc1ccc(NC(=O)CSC2=NS(=O)(=O)c3cc(Cl)ccc3N2)cc1
inactive: outcome [1] | outcome [2] | outcome [3] | outcome [4] | outcome [5]

COc1ccc(-c2nonc2NC(=O)c2oc3ccccc3c2C)cc1OC
inactive: outcome [1] | outcome [2] | outcome [3] | outcome [4] | outcome [5]

CCN1CCN(c2ccc(S(=O)(=O)N3CCCC3)cn2)CC1
inactive: outcome [1] | outcome [2] | outcome [3] | outcome [4] | outcome [5]

S=c1[nH]nc(-c2ccco2)n1/N=C/c1ccc(Br)s1
inactive: outcome [1] | outcome [2] | outcome [3] | outcome [4] | outcome [5]

COc1cccc(-c2nc(=S)c3c(o2)CCCC3)c1
inactive: outcome [1] | outcome [2] | outcome [3] | outcome [4] | outcome [5]

CCNc1nc(NCC)nc(C(=O)OCCO)n1
inactive: outcome [1] | outcome [2] | outcome [3] | outcome [4] | outcome [5]

O=C(O)c1ccc2c(=O)n3cc(C(=O)c4ccccc4O)cc(Cl)c3nc2c1
inactive: outcome [1] | outcome [2] | outcome [3] | outcome [4] | outcome [5]

CC(C)(C)NCC(O)CON=C1c2ccccc2-c2ccccc21 (stereo not given)
active: activation [5] 15.2%
inactive: outcome [1] | outcome [2] | outcome [3] | outcome [4]

O=C(CSc1nnc(NC(=O)C2CCC2)s1)Nc1ccc(N2CCOCC2)cc1
inactive: outcome [1] | outcome [2] | outcome [3] | outcome [4] | outcome [5]

CCOc1cccc(/C=N/NC(=O)C2CCCC2)c1O
inactive: outcome [1] | outcome [2] | outcome [3] | outcome [4] | outcome [5]

COc1cc(C(=O)CCN2CCC(c3ccccc3)C2)cc(OC)c1OC (stereo not given)
inactive: outcome [1] | outcome [2] | outcome [3] | outcome [4] | outcome [5]

COc1ccc(-c2csc(N(CCCN(C)C)C(=O)c3ccccc3F)n2)cc1
inactive: outcome [1] | outcome [2] | outcome [3] | outcome [4] | outcome [5]

COc1nccnc1NS(=O)(=O)c1ccc(NC(=S)NC(=O)c2ccccc2F)cc1
inactive: outcome [1] | outcome [2] | outcome [3] | outcome [4] | outcome [5]

O=c1c2ccccc2[nH]c(=S)n1C1CCCCC1
inactive: outcome [1] | outcome [2] | outcome [3] | outcome [4] | outcome [5]

O=C(O)CCn1c(-c2ccccc2)cc2ccccc21
inactive: outcome [1] | outcome [2] | outcome [3] | outcome [4] | outcome [5]

CCC1CCCCN1CCCNC(=O)CSc1nc2nc(C)c(Cc3ccccc3)c(C)n2n1 (stereo not given)
inactive: outcome [1] | outcome [2] | outcome [3] | outcome [4] | outcome [5]

c1ccc(CNc2nc3ccccc3[nH]2)cc1
inactive: outcome [1] | outcome [2] | outcome [3] | outcome [4] | outcome [5]

CC1(C)CC(N=c2cc(-c3ccccc3)oc3ccc(Cl)cc23)CC(C)(C)N1
inactive: outcome [1] | outcome [2] | outcome [3] | outcome [4] | outcome [5]

O=C(CNS(=O)(=O)c1ccc([N+](=O)[O-])cc1)N/N=C\c1ccc(O)cc1
active: potentiation [2] 24% | potentiation [3] 154%
inactive: outcome [1] | outcome [4] | outcome [5]

CC(C)Oc1cccc(C(=O)NC(=S)N2CCN(c3ccc(C(F)(F)F)cc3[N+](=O)[O-])CC2)c1
inactive: outcome [1] | outcome [4] | outcome [5]
active: potentiation [2] 35.5% | potentiation [3] 144%

Cc1ccc(-c2noc(CNS(=O)(=O)c3ccccc3)n2)cc1
inactive: outcome [1] | outcome [2] | outcome [3] | outcome [4] | outcome [5]

CCC1=NN2C(=N)/C(=C/c3ccc(OS(=O)(=O)c4ccccc4)c(OC)c3)C(=O)N=C2S1
inactive: outcome [1] | outcome [2] | outcome [3] | outcome [4] | outcome [5]

CN(CC(=O)NCc1ccccc1Cl)CC(=O)Nc1cccc(F)c1
inactive: outcome [1] | outcome [2] | outcome [3] | outcome [4] | outcome [5]

CN(C1CCCCC1)S(=O)(=O)c1ccc(NC(=S)NC(=O)c2cccs2)cc1
inactive: outcome [1] | outcome [4] | outcome [5]
active: potentiation [2] 30% | potentiation [3] 155%

Cc1ccc(S(=O)(=O)N2CCN(C(=O)c3ccc(Br)o3)CC2)c(C)c1
inactive: outcome [1] | outcome [2] | outcome [3] | outcome [4] | outcome [5]

CCn1c(SCC(=O)c2cccs2)nnc1-c1cccs1
inactive: outcome [1] | outcome [2] | outcome [3] | outcome [4] | outcome [5]

CCCOc1ccc(C(=O)NNC(=S)NC(=O)c2cc(-c3ccc(Cl)cc3)nc3ccccc23)cc1
inactive: outcome [1] | outcome [2] | outcome [3] | outcome [4] | outcome [5]

O=C(NC(=S)Nc1cccc([N+](=O)[O-])c1)c1ccco1
inactive: outcome [1] | outcome [2] | outcome [3] | outcome [4] | outcome [5]

CSc1ncc(C(=O)Nc2ccccc2Cl)c(C)n1
inactive: outcome [1] | outcome [2] | outcome [3] | outcome [4] | outcome [5]

CCOC(=O)SC1=N/C(=C\c2ccc(N(C)C)cc2)C(=O)S1
inactive: outcome [1] | outcome [2] | outcome [3] | outcome [4]
active: activation [5] 15.3%

S=C(NCCc1ccccc1)N1CCn2cccc2C1c1cccnc1 (stereo not given)
active: potentiation [2] 18.5%
inactive: outcome [1] | outcome [3] | outcome [4] | outcome [5]

Cc1ccsc1/C=N/Nc1nc2ccccc2s1
inactive: outcome [1] | outcome [2] | outcome [3] | outcome [4] | outcome [5]

CCC(C)NC(=O)Cn1c(-c2ccccc2)cc(C(C)=O)c1C (stereo not given)
inactive: outcome [1] | outcome [3] | outcome [4] | outcome [5]
active: potentiation [2] 22%

O=C(CSc1nnc(-c2ccco2)o1)Nc1cccc([N+](=O)[O-])c1
inactive: outcome [1] | outcome [2] | outcome [3] | outcome [4] | outcome [5]

CCOC(=O)c1c(C)cccc1OCC(N)=O
inactive: outcome [1] | outcome [2] | outcome [3] | outcome [4] | outcome [5]

CCCC(=O)n1nc(-c2ccc(C)cc2)nc1NCc1ccco1
inactive: outcome [1] | outcome [4] | outcome [5]
active: potentiation [2] 80% | potentiation [3] 148%

CC(=O)Nc1ccc(/C=N/NC(=O)c2cccc(S(=O)(=O)N3CCOCC3)c2)cc1
inactive: outcome [1] | outcome [2] | outcome [3] | outcome [4] | outcome [5]

Oc1oc(-c2ccccc2)nc1/C=N/c1nccs1
active: potentiation [2] 29.5%
inactive: outcome [1] | outcome [3] | outcome [4] | outcome [5]

CCOC(=O)N/C(N)=N/c1nc2ccccc2s1
inactive: outcome [1] | outcome [2] | outcome [3] | outcome [4] | outcome [5]

O=C(NNC(=S)NC(=O)c1ccc(Br)cc1)c1cccc([N+](=O)[O-])c1
inactive: outcome [1] | outcome [2] | outcome [3] | outcome [4] | outcome [5]

Cc1nn(Cc2ccc(Cl)cc2)c(C)c1NC(=O)c1cc(-c2ccco2)on1
inactive: outcome [1] | outcome [2] | outcome [3] | outcome [4] | outcome [5]

C/C(=N\NC(=S)NCCc1ccccc1)c1cccs1
inactive: outcome [1] | outcome [2] | outcome [3] | outcome [4] | outcome [5]

CC1CN(C(=S)NC(=O)c2ccco2)CC(C)O1 (stereo not given)
inactive: outcome [1] | outcome [2] | outcome [3] | outcome [4] | outcome [5]
